Tests used:
[1] = Phase Ib pharmacokinetics, single dose; format: in vivo, human
Outline: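 Blood collected on Day 1 at 0.05 h before the first oral dose and 0.5, 1, 1.5, 2, 4, 6, 8, 10, 12 and 24 h after. Test compound quantified by LC-MS using multiple reaction monitoring, LLOQ 1 ng/mL. Cmax, AUC, CL, t1/2 and related parameters were derived from individual concentration-time profiles and summarised descriptively.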

EGFR = conditions: read-out: half maximal inhibitory concentration on EGFR; in vitro; cited from earlier work
human A431 tumor cells = conditions: in vitro, cells with high expression of EGFR; cited from earlier work
EGFR phosphorylation = conditions: in vivo, preclinical; cited from earlier work
[2] = single dose 100 mg, N=2, mean ± SD
[3] = single dose 200 mg, N=3, mean ± SD
[4] = single dose 300 mg, N=3, mean ± SD
[5] = single dose 400 mg, N=15, mean ± SD
[6] = single dose 500 mg, N=12, mean ± SD
[7] = single dose 650 mg, N=6, mean ± SD

simotinib
bioavailability ([1]; orally administered): good bioavailability | Tmax ([1]; single dose 100 mg, N=2): 1.8 (1.5–2.0) h | AUC0-last [1, 2]: 405.6 ± 94.8 ng·h/mL | AUC0-∞ [1, 2]: 466.2 ± 129.9 ng·h/mL | CL [1, 2]: 223.1 ± 62.2 L/h | Cmax [1, 2]: 56.5 ± 18.2 ng/mL | T1/2 [1, 2]: 5.3 ± 0.3 h | Vd [1, 2]: 1,704.0±385.8 L | Tmax ([1]; single dose 200 mg, N=3): 2.0 (2.0–2.0) h | AUC0-last [1, 3]: 2,339.6±479.9 ng•hr/mL | AUC0-∞ [1, 3]: 2,955.0±564.0 ng•hr/mL | CL [1, 3]: 68.9 ± 13.2 L/h | Cmax [1, 3]: 333.0 ± 35.4 ng/mL | T1/2 [1, 3]: 12.2 ± 3.5 h | Vd [1, 3]: 1,250.1±579.7 L | Tmax ([1]; single dose 300 mg, N=3): 1.5 (1.5–2.0) h | AUC0-last [1, 4]: 2,814.0±764.5 ng•hr/mL | AUC0-∞ [1, 4]: 3,243.8±776.1 ng•hr/mL | CL [1, 4]: 95.2 ± 22.8 L/h | Cmax [1, 4]: 552.5 ± 388.2 ng/mL | T1/2 [1, 4]: 9.2 ± 1.0 h | Vd [1, 4]: 1,286.1±438.6 L | Tmax ([1]; single dose 400 mg, N=15): 2.0 (1.0–8.0) h | AUC0-last [1, 5]: 3,581.9±1,868.5 ng•hr/mL | AUC0-∞ [1, 5]: 4,962.1±3,141.7 ng•hr/mL | CL [1, 5]: 127.4 ± 117.6 L/h | Cmax [1, 5]: 566.4 ± 372.0 ng/mL | T1/2 [1, 5]: 13.3 ± 6.3 h | Vd [1, 5]: 2,097.2±1,506.8 L | Tmax ([1]; single dose 500 mg, N=12): 1.8 (0.5–4.0) h | AUC0-last [1, 6]: 3,791.0±2,741.1 ng•hr/mL | AUC0-∞ [1, 6]: 6,483.8±5,008.4 ng•hr/mL | CL [1, 6]: 200.5 ± 300.1 L/h | Cmax [1, 6]: 514.5 ± 316.4 ng/mL | T1/2 [1, 6]: 28.0 ± 33.8 h | Vd [1, 6]: 7,166.6±12,246.1 L | Tmax ([1]; single dose 650 mg, N=6): 2.0 (1.0–6.0) h | AUC0-last [1, 7]: 4,652.1±3,442.1 ng•hr/mL | AUC0-∞ [1, 7]: 7,648.4±3,028.7 ng•hr/mL | CL [1, 7]: 97.7 ± 39.2 L/h | Cmax [1, 7]: 828.5 ± 849.0 ng/mL | T1/2 [1, 7]: 29.7 ± 32.2 h | Vd [1, 7]: 3,873.8±3,378.1 L | time to Cmax, range over doses ([1]; single dose, all doses): 1.5 to 2.0 h | IC50 (EGFR): 19.9 nM | inhibition of growth of human A431 tumor cells (human A431 tumor cells): inhibits in a dose-dependent manner | antitumor activity in nude xenograft model (EGFR phosphorylation): inhibiting EGFR phosphorylation

Reference: publication PMC6525002 (Cancer Management and Research, 2019)
